# According to ChEMBL document CHEMBL2146371, “Biologically active dibenzofurans from Pilidiostigma glabrum, an endemic Australian Myrtaceae” (J Nat Prod, 2012):
# Calls of active or inactive are those of the source. No cut-off for these calls is given here.
# Assays:
# [1] = test system: RAW264.7; assay: Antiinflammatory activity in mouse RAW264.7 cells assessed as inhibition of LPS-induced nitric oxide production incubated for 1 hr prior to LPS-challenge measured after 20 hrs by Griess method; assay type: functional, cell-based
# How it was run: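 RAW264 cells (10^6 cells/mL, 120 μL/well) were pre-incubated for 20 h. Compounds in DMSO, diluted 20-fold in medium, were added for 1 h. LPS (10 μL of 10 μg/mL) was then added and incubation continued for 20 h. Nitrite was measured by Griess reagent (23 °C, 20 min, A550) against 0–100 μM standards. Triplicate; expressed as a percentage of solvent control.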
# [2] = test system: Staphylococcus epidermidis; assay: Antibacterial activity against Staphylococcus epidermidis ATCC 35984 incubated overnight followed by compound transfer to TSB medium measured after overnight incubation by cell counting; assay type: functional
# [3] = test system: Pseudomonas aeruginosa; assay: Antibacterial activity against Pseudomonas aeruginosa ATCC 27853 after overnight incubation by broth microdilution method; assay type: functional
# How it was run: (§1)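 Broth microdilution (CLSI M7A7, modified) in tryptone soya broth with 0.025 g/mL glucose, replacing Mueller-Hinton. Compounds were 2-fold serially diluted in TSB containing 2% DMSO. Inoculum came from a 0.5 McFarland suspension diluted 1:100, giving about 5 × 10^5 cfu in 100 μL. Plates were incubated overnight at 37 °C. MIC = lowest concentration with no growth visible to the unaided eye.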
# [4] = Cytotoxicity against mouse RAW264.7 cells after 24 hrs by ATPlite assay; assay type: cell-based; details: read-out: ED50
# How it was run: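 RAW264 cells were plated at 30 000/well in DMEM with 10% FBS. Compounds were tested at six concentrations from DMSO stocks diluted 20-fold in medium, for 24 h at 37 °C, 5% CO2. Cellular ATP was read by ATPlite luminescence. Triplicate; ED50 with 95% CI from curve fitting.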
# [5] = test system: RAW264.7; assay: Selectivity index, ratio of cytotoxic ED50 for mouse RAW264.7 cells to IC50 for LPS-induced nitric oxide synthesis in mouse RAW264.7 cells; assay type: functional
# How it was run: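 Selectivity index = RAW264 cytotoxicity ED50 (24 h ATPlite) divided by IC50 for inhibition of LPS-induced nitrite production in RAW264 cells.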
# [6] = Antioxidant activity against AAPH-induced fluorescein peroxidation assessed as trolox equivalent measured every min for 35 mins by fluorimetric analysis; assay type: functional
# How it was run: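 ORAC: samples were diluted from 20 mg/mL DMSO stock into 75 mM phosphate buffer (pH 7.4), then 2-fold serially, with each tested at two concentrations. Reaction used fluorescein (10 μL, 5 μM) and AAPH (170 μL, 20 mM). Fluorescence was read every minute for 35 min at 37 °C. Values come from a Trolox standard curve (12.5–100 μM) of net AUC and are given as μmol TE/g. Quadruplicate.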
# [7] = test system: NIH3T3; assay: Selectivity index, ratio of cytotoxic ED50 for Swiss albino mouse 3T3 cells to IC50 for calcium ionophore A23187-induced PGE2 synthesis in Swiss albino mouse 3T3 cells; assay type: functional
# [8] = test system: Staphylococcus aureus; assay: Antibacterial activity against Staphylococcus aureus ATCC 29213 after overnight incubation by broth microdilution method; assay type: functional; how it was run: as §1
# [9] = Cytotoxicity against Swiss albino mouse 3T3 cells; assay type: cell-based, NIH3T3; details: read-out: ED50 (the source's name)
# [10] = Antiinflammatory activity in Swiss albino mouse 3T3 cells assessed as inhibition of calcium ionophore A23187-induced PGE2 synthesis incubated for 3 hrs prior to calcium ionophore A23187-challenge measured after 15 mins by enzyme immunoassay; assay type: functional, cell-based; details: NIH3T3
# How it was run: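 3T3 cells were seeded at 27 × 10^3/well in phenol-red-free DMEM with 5% FBS and 5% newborn calf serum, then left to attach overnight. Compounds in DMSO (0.5% final) were added for 3 h at 37 °C. A23187 (0.5 mM, 10 μL/well) was then added for 15 min. Supernatant was diluted 81-fold and PGE2 measured by EIA. Triplicate; percent inhibition relative to DMSO control.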
# [11] = test system: Escherichia coli; assay: Antibacterial activity against Escherichia coli ATCC 25922 after overnight incubation by broth microdilution method; assay type: functional; how it was run: as §1
# [12] = test system: RAW264.7; assay: Antiinflammatory activity in mouse RAW264.7 cells assessed as inhibition of LPS-induced TNFalpha production incubated for 1 hr prior to LPS-challenge measured after 20 hrs by immunoassay; assay type: functional, cell-based
# How it was run: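 TNF-α was measured by mouse ELISA kit in the same LPS-stimulated RAW264 supernatants as the nitrite assay. Compounds were added 1 h before LPS (10 μL of 10 μg/mL), followed by 20 h incubation.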
# [13] = test system: Staphylococcus aureus; assay: Antibacterial activity against Staphylococcus aureus ATCC 25923 after overnight incubation by broth microdilution method; assay type: functional; how it was run: as §1
# [14] = test system: Staphylococcus aureus; assay: Antibacterial activity against Staphylococcus aureus ATCC 29213 incubated overnight followed by compound transfer to TSB medium measured after overnight incubation by cell counting; assay type: functional
# [15] = test system: Staphylococcus epidermidis; assay: Antibacterial activity against Staphylococcus epidermidis ATCC 35984 after overnight incubation by broth microdilution method; assay type: functional; how it was run: as §1
# [16] = test system: Staphylococcus aureus; assay: Antibacterial activity against Staphylococcus aureus ATCC 25923 incubated overnight followed by compound transfer to TSB medium measured after overnight incubation by cell counting; assay type: functional
Structure (SMILES),IC50 [1],MIC [3],MIC [8],IC50 [10],MIC [11],MIC [13],MIC [15],inhibition [1],MBC [2],CC50 at 24 h [4],Selectivity Index [5],Activity [6],Selectivity Index [7],CC50 [9],inhibition [12],MBC [14],MBC [16]
Oc1cc(O)c2c(c1)O[C@H](c1ccc(O)c(O)c1)[C@H](O)C2,,,,,,,,,,,,29200 µmol/g,,,,,
C[C@H]1COc2c(N3CCN(C)CC3)c(F)cc3c(=O)c(C(=O)O)cn1c23 [LEVOFLOXACIN],,< 0.53 µM,< 0.53 µM,,< 0.53 µM,< 0.53 µM,< 0.53 µM,,,,,,,,,,
CC[C@H](C)C(=O)c1c(O)c(C)c2oc3c(C)c(O)c(C(=O)CC(C)C)c(O)c3c2c1O [RHODOMYRTOXIN C],1.2 µM,,7.2 µM,3.4 µM,inactive,0.9 µM,1.9 µM,Dose-dependent effect,1.9 µM,1.4 µM,1.17,1010 µmol/g,2.06,7 µM,inactive,7.2 µM,0.9 µM
CC[C@H](C)C(=O)c1c(O)c(C)c(O)c2c1oc1c(C(=O)[C@@H](C)CC)c(O)c(C)c(O)c12,5 µM,,7.2 µM,> 200 µM,inactive,3.7 µM,3.7 µM,Dose-dependent effect,3.7 µM,6.8 µM,1.36,3640 µmol/g,,24.1 µM,inactive,14.7 µM,3.7 µM

# The remaining compounds from weak to strong by MIC [8], led by results:
IC50 [1],MIC [3],MIC [8],IC50 [10],MIC [11],MIC [13],MIC [15],Structure (SMILES),inhibition [1],MBC [2],CC50 at 24 h [4],Selectivity Index [5],Activity [6],Selectivity Index [7],CC50 [9],inhibition [12],MBC [14],MBC [16]
89 µM,inactive,26.5 µM,> 200 µM,inactive,13.2 µM,13.2 µM,Cc1c(O)c(C(=O)C(C)C)c2oc3c(C(=O)C(C)C)c(O)c(C)c(O)c3c2c1O,,13.2 µM,142 µM,1.6,609 µmol/g,,44 µM,inactive,26.5 µM,26.5 µM
4.4 µM,,12.1 µM,> 200 µM,inactive,6 µM,6 µM,CC[C@H](C)C(=O)c1c(O)c(C)c(O)c2c1oc1c(C(=O)C(C)C)c(O)c(C)c(O)c12,Dose-dependent effect,6 µM,17.6 µM,4,6280 µmol/g,,22.3 µM,inactive,24.1 µM,24.1 µM
0.6 µM,,3.9 µM,6 µM,inactive,0.5 µM,1.9 µM,CC[C@H](C)C(=O)c1c(O)c(C)c2oc3c(C)c(O)c(C(=O)C(C)C)c(O)c3c2c1O,Dose-dependent effect,3.9 µM,6.5 µM,10.83,2580 µmol/g,1.57,9.4 µM,inactive,3.9 µM,1.9 µM
3.4 µM,inactive,2.7 µM,4.5 µM,inactive,2.7 µM,2.7 µM,Cc1c(O)c(C(=O)C(C)C)c(O)c2c1oc1c(C)c(O)c(C(=O)C(C)C)c(O)c12,Dose-dependent effect,22.7 µM,12 µM,3.53,1450 µmol/g,3.4,15.3 µM,inactive,11.4 µM,5.7 µM
